Reference: ChEMBL document CHEMBL1128280, “Synthesis, topoisomerase I inhibitory activity, and in vivo evaluation of 11-azacamptothecin analogs” (J Med Chem, 1995)
In brackets after ≈: the same amount, converted by molar mass.

What was measured:
[1] = Aqueous solubility in pH 5 acetate buffer.; format: physicochemical
How it was run: (§1)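 Excess solid equilibrated in 0.25 mL 0.1 M sodium acetate, pH 5.0, 25 °C, 24 h; filtered (0.22 μm); lactone and carboxylate forms separated by reverse-phase C-18 HPLC, mobile phase 40% organic/60% aqueous with 0.005 M tetrabutylammonium phosphate; quantified against calibration curves of standard peak areas.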

[2] = (§2) Concentration required to inhibit 50% growth of human colon carcinoma cell line (HT-29); format: functional, cell-based
How it was run: (§3)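 MTT microculture tetrazolium assay; cells grown in α-MEM with 15% heat-inactivated FBS, glutamine, pyruvate, insulin, nonessential amino acids, gentamycin, 37 °C, 5% CO2; adhered overnight, exposed to compound 48 h then fresh medium 48 h; 0.17 nM to 10 μM, quadruplicate; 4 h MTT, DMSO extraction; four-parameter logistic fit, usually single curve.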

Mus musculus [3] = assay: Delay in tumor growth in mice to 500% volume of day 1 relative to control at dose 90 mg/kg.; format: functional
How it was run: (§4)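 Female nu/nu mice bearing subcutaneous flank HT-29 xenografts; single-bolus subcutaneous maximum tolerated dose first set in tumor-free mice by body weight loss, then split into three portions given over one day (N = 6); caliper volume = length × width²/2; T−C = difference in days for mean tumor volume to reach 500% of initial, treated vs controls.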

SK-OV-3 = assay: Concentration required to inhibit 50% growth of human ovarian cancer cell line(SK-OV-3) was measured; format: functional, cell-based; how it was run: as §3
[4] = Aqueous solubility determined in pH 5 acetate buffer; format: physicochemical; how it was run: as §1
Mus musculus [5] = assay: Delay in tumor growth in mice to 500% volume of day 1 relative to control at dose 100 mg/kg.; format: functional; how it was run: as §4
HT-29 = assay: as §2; format: functional, cell-based; how it was run: as §3
Mus musculus [6] = assay: Delay in tumor growth in mice to 500% volume of day 1 relative to control at dose 25 mg/kg.; format: functional; how it was run: as §4
SK-VLB = assay: Concentration required to inhibit 50% growth of vinblastine resistant ovarian cancer cell line(SKVLB); format: functional, cell-based; settings: Homo sapiens; how it was run: as §3
Mus musculus [7] = assay: Delay in tumor growth in mice to 500% volume of day 1 relative to control at dose 146 mg/kg; format: functional; how it was run: as §4
Mus musculus [8] = assay: Delay in tumor growth in mice to 500% volume of day 1 relative to control at dose 120 mg/kg.; format: functional; how it was run: as §4
Mus musculus [9] = assay: Delay in tumor growth in mice to 500% volume of day 1 relative to control at dose 200 mg/kg.; format: functional; how it was run: as §4
Mus musculus [10] = assay: Delay in tumor growth in mice to 500% volume of day 1 relative to control at dose 54 mg/kg.; format: functional
How it was run: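 Female nu/nu mice (18-24 g) with subcutaneous HT-29 flank xenografts, N = 6. Maximum tolerated single subcutaneous bolus first set by body weight loss in tumor-free nude mice. That dose was split into three portions given over one day. Tumor volume by calipers as length × width²/2. T−C is the delay, in days, for mean tumor volume to reach 500% of initial versus untreated controls.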

Compound	IC50 (SK-OV-3) [µM]	solubility [4] [mg/mL]	IC50 (HT-29) [µM]	other results
CCc1c2c(nc3cnccc13)-c1cc3c(c(=O)n1C2)COC(=O)[C@]3(O)CC	–	–	–	solubility [1]: 0.01 mg/mL (≈ 0.0265 mM)
CCc1c2c(nc3cnc(C(=N)N)cc13)-c1cc3c(c(=O)n1C2)COC(=O)[C@]3(O)CC	0.071	> 3	–	IC50 [2]: 0.311 µM; T-C (Mus musculus [3]): 6 days
CCc1c2c(nc3c[n+](C)ccc13)-c1cc3c(c(=O)n1C2)COC(=O)[C@]3(O)CC.[I-]	–	–	–	solubility [1]: > 2.5 mg/mL; T-C (Mus musculus [5]): 3.5 days
CC[C@@]1(O)C(=O)OCc2c1cc1n(c2=O)Cc2c-1nc1cnc(C#CCN)cc1c2C	0.245	–	–	IC50 [2]: 0.355 µM
CC[C@@]1(O)C(=O)OCc2c1cc1n(c2=O)Cc2cc3cc[n+]([O-])cc3nc2-1	–	–	–	solubility [1]: 0.3 mg/mL (≈ 0.821 mM)
CCOC(=O)c1cc2c(CC)c3c(nc2cn1)-c1cc2c(c(=O)n1C3)COC(=O)[C@]2(O)CC	–	–	0.026	–
CCc1c2c(nc3cnc(C(=N)NO)cc13)-c1cc3c(c(=O)n1C2)COC(=O)[C@]3(O)CC	0.0008	> 3	–	IC50 [2]: 0.007 µM; T-C (Mus musculus [6]): 15 days
CCc1c2c(nc3cnc(C#N)cc13)-c1cc3c(c(=O)n1C2)COC(=O)[C@]3(O)CC	–	–	0.017	–
CCc1c2c(nc3cnc(CN)cc13)-c1cc3c(c(=O)n1C2)COC(=O)[C@]3(O)CC	0.032	–	–	IC50 (SK-VLB): 0.444 µM
CC[C@@]1(O)C(=O)OCc2c1cc1n(c2=O)Cc2c-1nc1cnc(Br)cc1c2C	0.001	–	0.001	IC50 (SK-VLB): 0.0005 µM
CCc1c2c(nc3cnc(C#CCN)cc13)-c1cc3c(c(=O)n1C2)COC(=O)[C@]3(O)CC	0.243	5.7 (≈ 13.2 mM)	0.351	T-C (Mus musculus [7]): 1.5 days; IC50 (SK-VLB): 0.384 µM
CCc1c2c(nc3cnc(Br)cc13)-c1cc3c(c(=O)n1C2)COC(=O)[C@]3(O)CC	–	–	0.007	–
CC[C@@]1(O)C(=O)OCc2c1cc1n(c2=O)Cc2c-1nc1c[n+]([O-])c(CN)cc1c2C	0.066	> 3	–	IC50 [2]: 0.731 µM; T-C (Mus musculus [8]): 5.3 days
CC[C@@]1(O)C(=O)OCc2c1cc1n(c2=O)Cc2c-1nc1cnc(CN)cc1c2C	0.017	7.2 (≈ 18.3 mM)	0.123	T-C (Mus musculus [9]): 3.4 days; IC50 (SK-VLB): 0.042 µM
CC[C@@]1(O)C(=O)OCc2c1cc1n(c2=O)Cc2cc3ccccc3nc2-1 [CAMPTOTHECIN]	–	–	–	solubility [1]: < 0.005 mg/mL
CC[C@@]1(O)C(=O)OCc2c1cc1n(c2=O)Cc2cc3c(CN(C)C)c(O)ccc3nc2-1.Cl [TOPOTECAN HYDROCHLORIDE]	–	3.1	–	T-C (Mus musculus [10]): 10.3 days
